Rows were chosen to be rich in hits. Some 2.9% of all compounds tested hit in one or more screens of this group.
Ecoli rRNA inh: reduced GFP signal of wild-type E. coli, primary screen, bacterial rRNA inhibitor project, GFP/RFP fluorescence, OD600, single point; E. coli WT GFP vs humanized-ribosome RFP mutants, 24 h; stronger effect = lower value; DMSO median 0, no signal -100; GFP signal change (wild-type ribosome), % (no concentration beside the values); actives 1.6% (n = 350,000);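 active = significant combined selectivity score with lowered wild-type GFP, culture density cut under 30%, mutant RFP and density less affected; inactive = any of these conditions unmet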
Vif imaging: HIV Vif self-association inhibitors, primary screen, imaging, HEK293T, single point. AID 602346, 2012. HEK293T cells, Vif self-association by quenched fluorescence, 24 h. actives 0.35% (n = 340,000). inhibition, % at 7.49 µM; in the data active = inhibition above about 50%, passing the limit was not always enough; inconclusive = no clear call, values can overlap the other calls; inactive = below about 31%
Cneo AK release: Cryptococcus neoformans cell lysis inducers, primary screen, AK release luminescence, single concentration; lysis activity, % at 15 µM; C. neoformans lysis, adenylate kinase release luminescence, 4 h; normalised: neutral wells 0, clomiphene wells 100; actives 0.2% (n = 360,000);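 active = mean lysis activity across replicates of at least 80%, whatever share of replicates individually reach that level; inactive = mean lysis activity below 80%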
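Test system: log-phase Cryptococcus neoformans yeast cells. Input: 5 × 10^6 yeast cells/mL. Medium: fresh YPD growth medium. Doses: single dose. Incubation: static 4 h at 37 °C with compound, 1 h detection. Measured by: luminescent adenylate kinase detection reagent. Read-out: signal increase indicating cell lysis. Benchmarks: Clomiphene.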
FGF22 binding: binders of human FGF22 protein, primary screen, FGF22 synaptogenesis inhibitor project, biophysical, thermal shift, single point. Fibroblast growth factor 22 (Homo sapiens), Q9HCT0. recombinant FGF22 thermal shift, SYPRO orange fluorescence; percent of sucrose octasulfate shift, DMSO zero. activity (Tm shift, normalised), % at 9.99 µM. actives 1.5% (n = 340,000). AID 651658, 2012;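 active = mean Tm shift, scaled 0 neutral to 100 positive control, at about 1.3% or above, every replicate too, limit read from the data; inconclusive = no clear call, values can overlap the other calls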
Target sequence (Q9HCT0 whole entry, looked up): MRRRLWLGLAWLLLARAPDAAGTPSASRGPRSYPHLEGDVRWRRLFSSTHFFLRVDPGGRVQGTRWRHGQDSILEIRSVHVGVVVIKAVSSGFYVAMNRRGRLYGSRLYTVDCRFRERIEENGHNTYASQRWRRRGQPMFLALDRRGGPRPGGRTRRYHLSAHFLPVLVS
PglD inh: C. jejuni PglD acetyltransferase inhibitors, primary screen, biochemical, DTNB colorimetric, single point; UDP-N-acetylbacillosamine N-acetyltransferase PglD (Campylobacter jejuni); purified PglD enzyme, DTNB colorimetric CoA detection; inhibition, % at 12.5 µM; actives 0.098% (n = 360,000); AID 602405, 2012; in the data active = inhibition above about 16%, passing the limit was not always enough; inconclusive = no clear call, values can overlap the other calls
PGC1a acetyl inh: inhibitors of PGC1a acetylation signal, primary screen, cell-based, U2OS, AlphaScreen, inhibitor mode. AID 651687, 2012. inhibition, % at 15.6 µM. actives 0.17% (n = 350,000). AlphaScreen anti-acetyl-lysine; with virally co-expressed GCN5 acetyltransferase;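 active = every replicate shows inhibition of at least 40%; inconclusive = mean inhibition at least 40% but some replicate below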;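 also: 0% = neutral control wells and 100% = positive control wells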
AID977621: growth inhibition of wild-type GFP E. coli, dose response, H69 mutant RFP, cherry-pick | E. coli wild-type GFP strain growth, fluorescence, 24 h | shares compounds with Ecoli rRNA inh | AID 977621, 2014 | 1,900 tested, under 10 active | activity change, negative = inhibition at 50 µM;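 active = Wild-type ribosome reporter drop at least double the humanized mutant ribosome reporter drop, growth loss under a set limit; inconclusive = no clear call, values can overlap the other calls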;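 also: wild-type GFP and H69 mutant RFP strains grown together 50/50 in each well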
AID977628: E. coli growth inhibition, wild-type GFP versus h24 humanized RFP strain, dose response, h24 mutant RFP vs wild-type GFP, cherry-pick. shares compounds with Ecoli rRNA inh. E. coli WT GFP strain growth, fluorescence, 24 h. activity change, negative = inhibition at 50 µM. 1,900 tested, under 10 active. AID 977628, 2014;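 active = compound lowering the normal-ribosome reporter at least twice as much as the humanized-ribosome reporter, growth loss under a set limit; inconclusive = no clear call, values can overlap the other calls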;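 also: wild-type GFP and h24 humanized RFP strains co-cultured 1 to 1 per well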
* hit, by the source's call; ? = inconclusive; / = no result given.

SMILES	Ecoli rRNA inh	Vif imaging	Cneo AK release	FGF22 binding	PglD inh	PGC1a acetyl inh	AID977621	AID977628
Cc1ccccc1NC(=O)COc1ccccc1C	-24.1	17.6	1.2	0.1	2.3	/	/	/
CC(C)CC#Cc1ccc2c(c1)O[C@H](CN(C)C(=O)c1cnccn1)[C@H](C)CN([C@H](C)CO)S2(=O)=O	1.6	/	2.6	0.1	5.7	1.2	/	/
COCCN(C(=O)c1ccccc1F)c1nc(-c2ccc(OC)cc2)cs1	-9.6	-2.0	-1.3	0.0	-6.4	/	/	/
COc1cccc(S(=O)(=O)N2CCCCN3[C@H](CO)[C@@H](c4ccc(C#CC(C)C)cc4)[C@H]3C2)c1	-47.2*	/	5.9	0.0	-5.2	-2.3	/	?
CC(C)n1nnnc1C1c2ccccc2C(=O)N1CCOc1ccccc1 (stereo not given)	-18.2*	/	/	-0.2	/	/	-7.51	-16
O=C(/C=C/c1ccc(Br)cc1)c1ccc(NC(=O)c2ccco2)cc1	/	-6.2	-2.9	/	3.2	/	/	/
COC(=O)c1ccsc1NC(=O)c1cccc(OC)c1	-26.9*	0.6	/	0.1	/	-1.1	4.44	-4.44
O=C(c1ccc2c(c1)N(Cc1ccccc1)C(=O)c1ccccc1S2)N1CCCC1	-52.8	-3.0	1.6	-0.1	4.0	-17.3	/	/
Cc1noc(C)c1S(=O)(=O)Nc1ccc2c(c1)C(=O)N([C@H](C)CO)C[C@H](C)[C@@H](CN(C)C(=O)NC1CCCCC1)OCCCC[C@H](C)O2	1.0	/	0.7	-0.4	1.3	/	/	/
CCn1c(CNC(=O)c2ccccc2F)cc2cc(C)ccc21	-20.4*	-5.2	0.0	0.0	4.3	/	?	/
C[C@H]1CCCCO[C@H](CN(C)C(=O)Nc2ccc(C(F)(F)F)cc2)[C@@H](C)CN([C@@H](C)CO)C(=O)c2cc(NC(=O)C3CCCCC3)ccc2O1	2.2	/	1.5	-0.2	-3.8	21.1	/	/
S=C(NCc1ccc2c(c1)OCO2)NC1CCN(Cc2ccccc2)CC1	-5.0	-5.9	1.0	0.2	4.3	0.3	/	/
COc1cccc(S(=O)(=O)N2CCCCN3[C@H](CO)[C@@H](c4ccc(C#CC(C)C)cc4)[C@@H]3C2)c1	6.8	/	-1.8	-0.4	1.1	-10.7	?	/
O=C(O)c1cc2ccc3ccccc3c2[nH]1	-26.1*	20.6	/	0.5	/	/	-5.3	/
CCC(=O)N(Cc1cc(=O)[nH]c2ccccc12)c1ccccc1OC	1.6	12.3	-0.8	-0.4	-1.9	-5.8	/	/
CN(C)CC(=O)Nc1ccc2c(c1)[C@@H]1C[C@@H](CC(=O)N(C)C)O[C@H](CO)[C@@H]1O2	2.7	/	-5.3	0.0	0.1	5.4	/	/
O=C(NCc1cccs1)c1ccc(Cl)c(S(=O)(=O)N2CCCC2)c1	-19.0*	-6.6	/	-0.2	/	-65.6	/	0.255
O=C(O)c1cc(-c2ccc(-c3ccc(F)cc3)o2)nc2ccccc12	-38.0*	-11.8	-2.1	0.2	-1.5	-3.7	-12.7	/
CC[n+]1c(C)cc2c(sc3ccccc32)c1C	-22.1*	-3.7	/	0.2	/	/	-8.38	-10.4
Cc1ccccc1S(=O)(=O)N1C[C@H]2CON(C)[C@H]2C[C@H]1c1cccc(-c2ccc(C#N)cc2)c1	-18.4*	/	-0.3	-0.3	1.3	-9.3	?	/
O=C(Cc1ccc(Cl)cc1)c1ccc(O)cc1	-37.2*	1.4	/	0.0	/	11.3	-3.61	?
COCc1cc(C)nc(SCC[N+](C)(C)CC(=O)c2ccc(Br)cc2)c1C#N	-30.0*	-2.8	/	0.1	/	-1.4	/	-16.2
Cc1sc(NC(=O)CN2CCOCC2)nc1-c1ccc2c(c1)CCN2S(=O)(=O)c1ccccc1	-20.8*	-10.5	-0.6	-0.3	-4.9	-14.1	-20.8	/
Cc1noc(C)c1NC(=O)N(C)C[C@H]1Oc2ccc(NC(=O)CCN3CCOCC3)cc2C(=O)N([C@@H](C)CO)C[C@H]1C	5.0	/	52.0	0.0	3.6	5.3	/	/
O=C(O)c1cccc2c1-c1ccc([N+](=O)[O-])cc1C2=O	-18.8*	9.1	/	0.0	/	/	-22.2	-7.97
SMILES	Ecoli rRNA inh	Vif imaging	Cneo AK release	FGF22 binding	PglD inh	PGC1a acetyl inh	AID977621	AID977628
O=C(C[C@H]1CC[C@@H](NC(=O)C2CCOCC2)[C@@H](CO)O1)Nc1ccccc1	-1.0	/	/	/	/	1.8	/	/
C[C@H]1CN([C@@H](C)CO)S(=O)(=O)c2ccc(C#CC3CCCC3)cc2O[C@@H]1CN(C)Cc1cncnc1	-28.8	/	/	/	/	12.5	/	/
CCCN1CNC(=S)N(c2ccc(C)cc2C)C1	6.7	-1.1	/	-0.2	/	3.9	/	/
O=C(C[C@H]1C=C[C@H](NC(=O)C2CC2)[C@@H](CO)O1)Nc1nccs1	1.1	/	0.6	-0.4	0.8	-0.9	/	/
O=C(NCCC1=CCCCC1)c1ccc(Cl)c(S(=O)(=O)Nc2ccccc2)c1	-20.5*	-14.2	8.3	0.0	-1.9	-8.8	-12.8	/
Cc1ccccc1NS(=O)(=O)c1cc(C(=O)NCCC2=CCCCC2)ccc1C	-17.1*	-4.9	20.2	0.3	0.1	/	-1.95	?
O=C(NCC[C@H]1CC[C@H](NS(=O)(=O)c2ccc(F)cc2)[C@@H](CO)O1)Nc1ccc(F)cc1	-6.3	/	-4.5	-0.2	0.5	-2.4	/	/
CC(=O)Oc1c(Cl)cc(N(C(C)=O)S(=O)(=O)c2ccccc2)c2ccccc12	-36.6*	-15.1	0.2	-0.6	8.3	-3.1	?	/
Cc1cc(SCC(=O)OCC(=O)NCC2CCCO2)c(C)cc1Br (stereo not given)	-25.1*	0.5	/	0.2	/	/	-17.1	/

Compound activity from PubChem BioAssay.
